Assay results of several laboratories.
Each line is one published result; the experiments were not run side by side.
Cell line: NCI-H1975
Read-out: cell growth or viability

Structure (SMILES)	method	tested at	time	measurement	value
COc1ccc(NC(=O)Nc2nc3cc(-c4ccc5ncn(CCN(C)C)c(=O)c5c4)ccc3s2)cc1	MTT		72 h	IC50	> 20 µM
C#Cc1cccc(Nc2ncnc3cc(OCCOC)c(OCCOC)cc23)c1	MTT		72 h	IC50	5.72 µM
Cc1ccc(NC(=O)Nc2nc3cc(-c4ccc5ncn(Cc6ccccc6)c(=O)c5c4)ccc3s2)cc1	MTT		72 h	IC50	> 20 µM
CCCn1cnc2ccc(-c3ccc(NC(=O)CC4CC4)nc3)cc2c1=O	CCK-8		72 h	IC50	3.48 µM
COc1ccc2/c(=N/c3ccccc3NC(=O)[C@H](C)N)cc(-c3ccc4c(c3)OCCO4)oc2c1	CCK-8	1 µM		inhibition	5.17%
CCCn1cnc2ccc(-c3ccc(NC(=O)c4ccccc4)nc3)cc2c1=O	CCK-8		72 h	IC50	0.095 µM
N[C@@H](CO)C(=O)Nc1ccccc1/N=c1\cc(-c2ccc3c(c2)OCO3)oc2ccccc12	CCK-8	1 µM		inhibition	-1.95%
CCCCC(=O)Nc1ccc(-c2ccc3ncn(CC4CCC4)c(=O)c3c2)cn1	CCK-8		72 h	IC50	1.4 µM
COc1cccc(NC(=O)Nc2nc3cc(-c4ccc5ncn(CCN(C)C)c(=O)c5c4)ccc3s2)c1	MTT		72 h	IC50	> 20 µM
CC(C)(C)[C@H](N)C(=O)Nc1ccccc1/N=c1\cc(-c2ccc3c(c2)OCCO3)oc2cc(F)ccc12	CCK-8	1 µM		inhibition	-7.44%
